Measured values taken from ChEMBL document CHEMBL3272204, “Products from furans. 1. Sunthesis and anticoccidial and antimicrobial activity of 5-amino-5,6-dihydro-6-methoxy-2-methyl-2-(4'-biphenylyl)-2H-pyran-3(4H)-ones and related compounds” (1976).
≈ marks a conversion by molar mass, not a printed value. Calls of active or inactive are those of the source. The calls are words filed in the database; no cut-off is given here.

Legend:
Candida albicans = test: Antifungal activity against Candida albicans assessed as growth inhibition after 5 days at 37 degC; assay type: functional
How it was run: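 Twofold serial dilutions in Sabouraud broth. The minimum inhibitory concentration was read after 5 days at 37°.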

Klebsiella aerogenes = test: Antibacterial activity against Aerobacter aerogenes assessed as growth inhibition after 24 hrs; assay type: functional
How it was run: (§1)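 Twofold serial dilutions in nutrient broth. The minimum concentration inhibiting visible growth was read after 24 hr incubation at 37°.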

Klebsiella pneumoniae = test: Antibacterial activity against Klebsiella pneumoniae assessed as growth inhibition after 24 hrs; assay type: functional; how it was run: as §1
Eimeria tenella [1] = test: Anticoccidal activity against Eimeria tenella assessed as improved weight gain in chicken at 0.05%, po; assay type: functional, organism-based
How it was run: (§2)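 Chickens with experimental coccidiosis received compound orally in the diet at 0.05%, starting 1 day before infection. Efficacy was judged 6 days later from survival and weight gain.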

Escherichia coli = test: Antibacterial activity against Escherichia coli 198 assessed as growth inhibition after 24 hrs; assay type: functional; how it was run: as §1
Enterococcus faecalis = test: Antibacterial activity against Streptococcus faecalis assessed as growth inhibition after 24 hrs; assay type: functional; how it was run: as §1
Staphylococcus [2] = test: Antibacterial activity against penicillin-sensitive Staphylococcus pyogenes assessed as growth inhibition after 24 hrs; assay type: functional
How it was run: (§3)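 Halving (twofold) serial dilutions of compound in nutrient broth, in vitro. Incubated 24 hr at 37°. Value reported is the lowest concentration that inhibited growth.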

Staphylococcus [3] = test: Antibacterial activity against penicillin-resistant Staphylococcus pyogenes assessed as growth inhibition after 24 hrs; assay type: functional; how it was run: as §3
[4] = Antifungal activity against Trichophyton granulosum assessed as growth inhibition after 10 days at 28 degC; assay type: functional; settings: Trichophyton mentagrophytes var. granulosum
How it was run: (§4)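 Twofold serial dilutions in Sabouraud broth. The minimum inhibitory concentration was read after 10 days at 28°.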

Proteus vulgaris = test: Antibacterial activity against Proteus vulgaris assessed as growth inhibition after 24 hrs; assay type: functional; how it was run: as §1
Pseudomonas aeruginosa = test: Antibacterial activity against Pseudomonas aeruginosa assessed as growth inhibition after 24 hrs; assay type: functional; how it was run: as §1
Nannizzia gypsea = test: Antifungal activity against Microsporum gypseum assessed as growth inhibition after 10 days at 28 degC; assay type: functional; how it was run: as §4
Serratia marcescens = test: Antibacterial activity against Serratia marcescens assessed as growth inhibition after 24 hrs; assay type: functional; how it was run: as §1
Eimeria acervulina [5] = test: Anticoccidal activity against Eimeria acervulina assessed as improved weight gain in chicken; assay type: functional, organism-based; how it was run: as §2
[6] = test system: Salmonella enterica subsp. enterica serovar Pullorum; test: (§5) Antibacterial activity against Salmonella pullorum assessed as growth inhibition after 24 hrs; assay type: functional; how it was run: as §1
Eimeria tenella [7] = test: Anticoccidal activity against Eimeria tenella assessed as improved weight gain and mortality in chicken relative to noninfected control; assay type: functional, organism-based; how it was run: as §2
[8] = as §5; assay type: functional, Salmonella enterica subsp. enterica serovar Pullorum; how it was run: as §1
Eimeria acervulina [9] = test: Anticoccidal activity against Eimeria acervulina assessed as improved weight gain and mortality in chicken relative to noninfected control; assay type: functional, organism-based; how it was run: as §2
[10] = Klebsiella aerogenes, 24 h, read-out: MIC
[11] = Klebsiella pneumoniae, 24 h, read-out: MIC
[12] = Escherichia coli, 198, 24 h, read-out: MIC
[13] = Enterococcus faecalis, 24 h, read-out: MIC
[14] = Staphylococcus, 24 h, read-out: MIC
[15] = Proteus vulgaris, 24 h, read-out: MIC
[16] = Pseudomonas aeruginosa, 24 h, read-out: MIC
[17] = Serratia marcescens, 24 h, read-out: MIC
[18] = Salmonella enterica, 24 h, read-out: MIC
[19] = Nannizzia gypsea, 240 h, read-out: MIC

Compound | MIC (Candida albicans) | MIC (Klebsiella aerogenes) | MIC (Klebsiella pneumoniae) | Activity (Eimeria tenella [1]) | MIC (Escherichia coli) | MIC (Enterococcus faecalis) | MIC (Staphylococcus [2]) | MIC (Staphylococcus [3]) | MIC [4] | MIC (Proteus vulgaris) | MIC (Pseudomonas aeruginosa) | MIC (Nannizzia gypsea) | MIC (Serratia marcescens) | Activity (Eimeria acervulina [5]) | MIC [6] | MIC (Klebsiella aerogenes; [10]) [µg/mL] | MIC (Klebsiella pneumoniae; [11]) [µg/mL] | MIC (Escherichia coli; [12]) [µg/mL] | MIC (Enterococcus faecalis; [13]) [µg/mL] | Activity (Eimeria tenella [7]) | further results
CNC1CC(O)C(C)(c2ccc(-c3ccccc3)cc2)OC1OC (stereo not drawn) | inactive | inactive | inactive | inactive | inactive | inactive | inactive | inactive | inactive | inactive | inactive | inactive | inactive | inactive | inactive |  |  |  |  |  | 
CNC1CC(=O)C(C)(c2ccc(-c3ccccc3)cc2)OC1OC (stereo not drawn) |  |  |  |  |  |  |  |  |  |  |  |  |  | inactive |  | 0.8 (≈ 2.46 µM) | 0.8 (≈ 2.46 µM) | 0.8 (≈ 2.46 µM) | 0.8 (≈ 2.46 µM) | Active | MIC (Staphylococcus [2]; [14]): 0.8 µg/mL (≈ 2.46 µM); MIC (Staphylococcus [3]; [14]): 0.8 µg/mL (≈ 2.46 µM); MIC (Proteus vulgaris; [15]): 0.8 µg/mL (≈ 2.46 µM); MIC (Pseudomonas aeruginosa; [16]): 0.8 µg/mL (≈ 2.46 µM); MIC (Serratia marcescens; [17]): 0.8 µg/mL (≈ 2.46 µM); MIC [8, 18]: 0.8 µg/mL (≈ 2.46 µM)
COC1OC(C)(c2ccc(-c3ccccc3)cc2)C(=O)CC1N(C)C (single isomer, unassigned; isomer 1) | 16 µg/mL (≈ 47.1 µM) | 6.2 µg/mL (≈ 18.3 µM) | 6.2 µg/mL (≈ 18.3 µM) |  | 6.2 µg/mL (≈ 18.3 µM) | 6.2 µg/mL (≈ 18.3 µM) | 6.2 µg/mL (≈ 18.3 µM) | 6.2 µg/mL (≈ 18.3 µM) |  | 6.2 µg/mL (≈ 18.3 µM) | 6.2 µg/mL (≈ 18.3 µM) | 8 µg/mL (≈ 23.6 µM) | 6.2 µg/mL (≈ 18.3 µM) |  |  |  |  |  |  |  | MIC [8]: 6.2 µg/mL (≈ 18.3 µM)
COC1OC(C)(c2ccc(-c3ccccc3)cc2)C(=O)CC1N1CCOCC1 (stereo not drawn) | inactive |  |  |  |  |  |  |  | 16 µg/mL (≈ 41.9 µM) |  |  |  |  | inactive |  | 3.2 (≈ 8.39 µM) | 3.2 (≈ 8.39 µM) | 3.2 (≈ 8.39 µM) | 3.2 (≈ 8.39 µM) | Active | MIC (Staphylococcus [2]; [14]): 3.2 µg/mL (≈ 8.39 µM); MIC (Staphylococcus [3]; [14]): 3.2 µg/mL (≈ 8.39 µM); MIC (Proteus vulgaris; [15]): 3.2 µg/mL (≈ 8.39 µM); MIC (Pseudomonas aeruginosa; [16]): 3.2 µg/mL (≈ 8.39 µM); MIC (Nannizzia gypsea; [19]): 3.2 µg/mL (≈ 8.39 µM); MIC (Serratia marcescens; [17]): 3.2 µg/mL (≈ 8.39 µM); MIC [8, 18]: 3.2 µg/mL (≈ 8.39 µM)
COC1OC(C)(c2ccc(-c3ccccc3)cc2)C(=O)CC1N(C)C (stereo in doubt; 2a) |  |  |  |  |  |  |  |  | 8 µg/mL (≈ 23.6 µM) |  |  |  |  |  |  |  |  |  |  | Active | Activity (Eimeria acervulina [9]): Active
CN(C)C(=O)OC1C=CC(=O)C(C)(c2ccc(-c3ccccc3)cc2)O1 (stereo not drawn) |  |  |  |  |  |  |  |  | 6.2 µg/mL (≈ 17.6 µM) |  |  |  |  |  |  | 6.2 (≈ 17.6 µM) | 6.2 (≈ 17.6 µM) | 6.2 (≈ 17.6 µM) | 6.2 (≈ 17.6 µM) | Active | MIC (Candida albicans; Candida albicans, 120 h, read-out: MIC): 50 µg/mL (≈ 142 µM); MIC (Staphylococcus [2]; [14]): 6.2 µg/mL (≈ 17.6 µM); MIC (Staphylococcus [3]; [14]): 6.2 µg/mL (≈ 17.6 µM); MIC (Proteus vulgaris; [15]): 6.2 µg/mL (≈ 17.6 µM); MIC (Pseudomonas aeruginosa; [16]): 6.2 µg/mL (≈ 17.6 µM); MIC (Nannizzia gypsea; [19]): 8 µg/mL (≈ 22.8 µM); MIC (Serratia marcescens; [17]): 6.2 µg/mL (≈ 17.6 µM); Activity (Eimeria acervulina [9]): Active; MIC [8, 18]: 6.2 µg/mL (≈ 17.6 µM)
COC1C=CC(=O)C(C)(c2ccc(-c3ccccc3)cc2)O1 (single isomer, unassigned; isomer 1) |  |  |  | inactive |  |  |  |  | 8 µg/mL (≈ 27.2 µM) |  |  |  |  |  |  |  |  |  |  |  | 
COC1OC(C)(c2ccc(-c3ccccc3)cc2)C(O)CC1N1CCN(C)CC1 (stereo not drawn) | inactive | inactive | inactive |  | inactive | inactive | inactive | inactive | inactive | inactive | inactive | inactive | inactive | inactive | inactive |  |  |  |  | Active | 
COC1OC(C)(c2ccc(-c3ccccc3)cc2)C(O)CC1N(C)C (single isomer, unassigned; isomer 1) | inactive | inactive | inactive |  | inactive | inactive | inactive | inactive | inactive | inactive | inactive | inactive | inactive |  | inactive |  |  |  |  | Active | Activity (Eimeria acervulina [9]): Active
COC1OC(C)(c2ccc(-c3ccccc3)cc2)C(O)CC1N1CCOCC1 (stereo not drawn) | inactive | inactive | inactive | inactive | inactive | inactive | inactive | inactive | inactive | inactive | inactive | inactive | inactive |  | inactive |  |  |  |  |  | 
